We go through two compounds from ChEMBL document CHEMBL3414437, “Synthesis of CDDO-amino acid-nitric oxide donor trihybrids as potential antitumor agents against both drug-sensitive and drug-resistant colon cancer” (J Med Chem, 2015).

The source made the active and inactive calls. No cut-off for these calls is given here.

In series [1] the test system is Mus musculus. The series can be described thus: Toxicity in nude BALB/c mouse xenografted with FU-resistant human HCT8 cells assessed as abnormal weight changes in heart at 59.4 umol/kg administered as via oral gavage daily for 21 days. Type of series: organism-based, HCT-8. To be noted: in vivo, 504 h. A digest of the protocol: (§1)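 Male BALB/c nude mice aged 6-8 weeks, implanted s.c. in the right flank with HCT-8/5-FU cells (2 × 10^6). Once tumors reached 180-200 mm3 (days 9-11), randomized to daily gavage for 21 days in cremophor-EL/DMSO/PBS (1:1:8), 0.2 mL. At the end, liver, kidney, lung and heart checked for size, colour and weight. n = 8 per group.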

In series [2] the test system is HCT-8. The series can be described thus: Inhibition of HIF-1alpha protein expression in FU-resistant human HCT8 cells at 1 uM incubated for 24 hrs by Western blotting method. Type of series: functional, cell-based. A digest of the protocol:
(§2)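 Cells (1 x 10^6) grown 24 h in 6 cm dishes, then exposed in duplicate for 24 h to 0.25, 0.5 or 1 µM compound, with or without PTIO. Lysates (20 µg/lane) were run on 7.5% SDS-PAGE, blotted to PVDF and blocked in 5% milk. HRP secondaries with ECL detection; bands quantified by densitometry against β-actin or GAPDH. Three separate experiments, mean ± SD.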

Series [3] relates to Mus musculus. The series is described as follows: Toxicity in nude BALB/c mouse xenografted with FU-resistant human HCT8 cells assessed as abnormal size changes in lung at 59.4 umol/kg administered as via oral gavage daily for 21 days. Type of series: organism-based, HCT-8. To be noted: in vivo, 504 h. A digest of the protocol: as §1
For series [4], the system named is Mus musculus. The series can be described thus: Toxicity in ICR mouse assessed as abnormality in drinking behavior at 0.60 x 10^3 to 2.38 x 10^3 umol/kg administered as single dose via oral gavage measured up to 14 days post treatment. Type of series: organism-based. As to conditions: in vivo, 336 h. A digest of the protocol:
(§3)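 Adult ICR mice of either sex were randomised and given a single oral gavage dose of 500, 1000, 1500 or 2000 mg/kg in cremophor-EL/DMSO/PBS (1:1:8). Survival, behaviour, water and food intake, body weight and activity were monitored for up to 14 days. Body weights were taken on days 0, 7 and 14.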

In series [5] the test system is Mus musculus. The series is described as follows: Toxicity in ICR mouse assessed as abnormality in eating behavior at 0.60 x 10^3 to 2.38 x 10^3 umol/kg administered as single dose via oral gavage measured up to 14 days post treatment. Type of series: organism-based. As to conditions: in vivo, 336 h. A digest of the protocol:
as §3

Series [6] relates to HCT-8. The series is described as follows: Inhibition of MRP1 protein expression in FU-resistant human HCT8 cells at 1 uM in presence of NO scavenger carboxy-PTIO incubated for 24 hrs by Western blotting method. Type of series: functional, cell-based. A digest of the protocol: as §2
Series [7] concerns the target T1, Broad substrate specificity ATP-binding cassette transporter ABCG2 (Homo sapiens, UniProt Q9UNQ0).
T1 sequence (Q9UNQ0 whole entry): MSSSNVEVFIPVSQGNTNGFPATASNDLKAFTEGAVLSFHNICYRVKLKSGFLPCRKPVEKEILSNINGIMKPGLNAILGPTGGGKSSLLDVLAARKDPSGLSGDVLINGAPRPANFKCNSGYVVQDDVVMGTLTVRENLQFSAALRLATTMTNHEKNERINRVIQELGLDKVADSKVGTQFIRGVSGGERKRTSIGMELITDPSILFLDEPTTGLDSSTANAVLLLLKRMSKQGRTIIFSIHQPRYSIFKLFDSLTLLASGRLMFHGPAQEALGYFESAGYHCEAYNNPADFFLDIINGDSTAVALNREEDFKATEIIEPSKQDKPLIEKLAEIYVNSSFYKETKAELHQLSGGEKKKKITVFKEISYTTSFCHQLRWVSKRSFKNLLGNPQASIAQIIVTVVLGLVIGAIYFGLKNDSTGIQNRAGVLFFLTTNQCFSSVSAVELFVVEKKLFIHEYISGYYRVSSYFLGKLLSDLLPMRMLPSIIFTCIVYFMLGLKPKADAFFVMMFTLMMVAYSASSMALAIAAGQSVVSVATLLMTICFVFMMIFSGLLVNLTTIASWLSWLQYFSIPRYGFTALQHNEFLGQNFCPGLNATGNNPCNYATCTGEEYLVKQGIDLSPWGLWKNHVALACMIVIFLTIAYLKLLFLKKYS
The series can be described thus: Induction of nitrosylation of BCRP protein in FU-resistant human HCT8 cells at 0.25 to 1 uM incubated for 24 hrs by Western blotting method. To be noted: hct-8, 24 h. Format: cell-based. A digest of the protocol:
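HCT-8/5-FU cells (1 × 10^6) treated in duplicate for 24 h with 0.25, 0.5 or 1 µM test compound or 1 µM reference, with or without PTIO. Lysates immunoprecipitated overnight at 4 °C with anti-nitrotyrosine antibody on protein G beads. Eluates blotted with specific anti-Pgp, anti-MRP1 or anti-BCRP antibodies and quantified by densitometry. Mean ± SD of three experiments.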

The target of series [8] is Signal transducer and activator of transcription 3 (Homo sapiens) (UniProt P40763). The series is described as follows: Inhibition of STAT3 protein phosphorylation in human HCT8 cells at 0.25 to 1 uM incubated for 24 hrs by Western blotting method. Type of series: cell-based. As to conditions: HCT-8. A digest of the protocol: as §2
Sequence of Signal transducer and activator of transcription 3 (Homo sapiens) (P40763 whole entry): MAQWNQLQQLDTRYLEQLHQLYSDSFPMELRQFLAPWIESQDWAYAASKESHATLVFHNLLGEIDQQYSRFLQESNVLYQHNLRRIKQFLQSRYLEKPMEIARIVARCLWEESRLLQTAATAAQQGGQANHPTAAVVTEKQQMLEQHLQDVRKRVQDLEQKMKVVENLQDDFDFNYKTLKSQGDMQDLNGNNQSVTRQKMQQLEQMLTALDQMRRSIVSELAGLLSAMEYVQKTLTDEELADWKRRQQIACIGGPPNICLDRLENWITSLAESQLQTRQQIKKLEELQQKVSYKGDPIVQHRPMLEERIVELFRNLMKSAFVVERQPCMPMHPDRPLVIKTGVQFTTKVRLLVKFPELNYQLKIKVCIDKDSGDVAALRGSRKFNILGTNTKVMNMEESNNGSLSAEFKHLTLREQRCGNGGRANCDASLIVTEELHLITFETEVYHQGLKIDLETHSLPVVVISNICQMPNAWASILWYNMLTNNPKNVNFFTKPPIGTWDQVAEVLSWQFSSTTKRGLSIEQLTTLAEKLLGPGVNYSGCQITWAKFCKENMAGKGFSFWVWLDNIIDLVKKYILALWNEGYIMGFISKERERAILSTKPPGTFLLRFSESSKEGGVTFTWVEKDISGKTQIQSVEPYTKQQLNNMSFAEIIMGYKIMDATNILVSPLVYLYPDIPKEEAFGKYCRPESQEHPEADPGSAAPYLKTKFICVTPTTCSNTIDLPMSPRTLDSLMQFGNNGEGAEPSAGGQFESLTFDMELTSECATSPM
Series [9] concerns HCT-8. The series is described as follows: Inhibition of P-gp protein expression in FU-resistant human HCT8 cells at 0.25 to 1 uM incubated for 24 hrs by Western blotting method. Type of series: functional, cell-based. A digest of the protocol:
as §2

Series [10] has as its system Mus musculus. The series can be described thus: Toxicity in nude BALB/c mouse xenografted with FU-resistant human HCT8 cells assessed as abnormal color changes in lung at 17.8 to 35.7 umol/kg administered as via oral gavage daily for 21 days. To be noted: in vivo, 504 h. Type of series: organism-based, HCT-8. A digest of the protocol: as §1
The target of series [11] is RAC-alpha serine/threonine-protein kinase (Homo sapiens) (UniProt P31749). The series can be described thus: Inhibition of AKT protein phosphorylation in human HCT8 cells at 0.25 to 1 uM incubated for 24 hrs by Western blotting method. As to conditions: HCT-8. Format: cell-based. A digest of the protocol: as §2
Sequence of RAC-alpha serine/threonine-protein kinase (Homo sapiens) (P31749 whole entry): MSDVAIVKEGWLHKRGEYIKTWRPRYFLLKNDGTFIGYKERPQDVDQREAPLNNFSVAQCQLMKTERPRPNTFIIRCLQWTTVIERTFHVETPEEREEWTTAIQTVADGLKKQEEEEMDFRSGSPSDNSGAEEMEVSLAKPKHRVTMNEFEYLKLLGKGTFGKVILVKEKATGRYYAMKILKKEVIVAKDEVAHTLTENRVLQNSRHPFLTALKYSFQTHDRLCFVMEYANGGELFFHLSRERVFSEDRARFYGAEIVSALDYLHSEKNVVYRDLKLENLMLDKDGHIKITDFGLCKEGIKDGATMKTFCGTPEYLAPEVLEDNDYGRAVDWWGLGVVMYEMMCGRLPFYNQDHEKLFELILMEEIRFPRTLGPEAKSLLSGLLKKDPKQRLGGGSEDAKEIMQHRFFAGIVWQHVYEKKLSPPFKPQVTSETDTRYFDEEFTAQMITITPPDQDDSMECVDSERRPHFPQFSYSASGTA
In series [12] the test system is HCT-8. The series is described as follows: Inhibition of BCRP protein expression in FU-resistant human HCT8 cells at 0.25 to 1 uM incubated for 24 hrs by Western blotting method. Format: functional, cell-based. A digest of the protocol:
as §2

In series [13] the test system is Mus musculus. The series can be described thus: Toxicity in ICR mouse assessed as general activity changes at 0.60 x 10^3 to 2.38 x 10^3 umol/kg administered as single dose via oral gavage measured up to 14 days post treatment. Type of series: organism-based. To be noted: in vivo, 336 h. A digest of the protocol: as §3
For series [14], the system named is HCT-8. The series is described as follows: Antitumor activity against FU-resistant human HCT8 cells xenografted in nude BALB/c mouse assessed as reduction in tumor volume at 17.8 to 35.7 umol/kg administered as via oral gavage daily for 21 days. Format: functional. A digest of the protocol: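 Male BALB/c nude mice, 6–8 weeks old, inoculated s.c. in the right flank with HCT-8/5-FU cells (2 × 10^6). Once tumors reached 180–200 mm3 (days 9–11), mice were randomized (n = 8) to daily oral gavage for 21 days in cremophor-EL/DMSO/PBS (1:1:8). Tumor volume = W2(L/2), caliper-measured every other day, blinded; tumors weighed at end.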

Series [15] relates to Mus musculus. The series can be described thus: Toxicity in nude BALB/c mouse xenografted with FU-resistant human HCT8 cells assessed as abnormal color changes in liver at 17.8 to 35.7 umol/kg administered as via oral gavage daily for 21 days. Format: organism-based, HCT-8. As to conditions: in vivo, 504 h. A digest of the protocol:
as §1

In a further series the test system is CCD-841CoN. The series is described as follows: Induction of nitric oxide release in human CCD-841-CoN cells at 100 uM incubated for 150 mins by Griess assay. Type of series: functional, cell-based. A digest of the protocol:
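Cells (1 × 10^6/well) treated in triplicate with compound at 100 µM for 150 min. Lysates mixed with Griess reagent for 10 min at 37 °C and read at 540 nm. Nitrite quantified from a sodium nitrite standard curve; 0.4% DMSO-treated cells served as background. Mean ± SD of three experiments.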

For series [16], the system named is HCT-8. The series is described as follows: Antiproliferative activity against human HCT8 cells assessed as inhibition of cell proliferation at 0.25 uM after 24 hrs by MTT assay. Format: functional, cell-based.

For `COC(=O)[C@]12CCC(C)(C)C[C@H]1[C@H]1C(=O)C=C3[C@@]4(C)C=C(C#N)C(=O)C(C)(C)[C@@H]4CC[C@@]3(C)[C@]1(C)CC2` [BARDOXOLONE METHYL], the Activity entry in the series on Mus musculus [1] and in the series on Mus musculus [3] was “Non-toxic” in each case. Besides, the inhibition result in the series with HCT-8 [2] was “Active”.
Turning to `CC1(C)CC[C@]2(C(=O)NCC(=O)OCC#CCOc3no[n+]([O-])c3S(=O)(=O)c3ccccc3)CC[C@]3(C)[C@H](C(=O)C=C4[C@@]5(C)C=C(C#N)C(=O)C(C)(C)[C@@H]5CC[C@]43C)[C@@H]2C1`, the Activity result is listed as “Non-toxic” in the series with Mus musculus [4]; “Non-toxic” in the series with Mus musculus [5]; “Dose-dependent effect” in [7]; “Non-toxic” in the series with Mus musculus [10]; “Non-toxic” with Mus musculus [13]; “Non-toxic” in the series on Mus musculus [15]. For the same compound, the inhibition result with HCT-8 [6] was “inactive”. For the same compound, the inhibition entry (in series [8]; in the series with HCT-8 [9]; in [11]; in the series with HCT-8 [12]; in the series on HCT-8 [14]) was “Dose-dependent effect” each time. Besides, the outcome in the series on CCD-841CoN was inactive. The result in the series with HCT-8 [16] was Active.
